Measured values pooled from the literature.
Protocols differ between the studies behind these lines.
Target: Cytochrome P450 1A2 (CYP1A2, Homo sapiens, UniProt P05177)

| SMILES | test | system | conditions | endpoint | result |
| --- | --- | --- | --- | --- | --- |
| O=C(Nc1c2c(cc3c1CCC3)CCC2)NS(=O)(=O)/C=C/c1nccs1 | enzyme activity, inhibitor | human, liver microsomes | 10 µM, pH 7.4 | inhibition | 9.5% |
| COc1ccc(CNC(=O)c2ccc(CNCc3cnc4nc(N)nc(N)c4n3)cc2)cc1 | enzyme activity, inhibitor, luciferase | – | 10 µM | inhibition | -18.9% |
| C=C[C@H]1C[N@@]2CC[C@H]1C[C@@H]2[C@@H](O)c1ccnc2ccc(OC)cc12 | enzyme activity, inhibitor | human, liver microsomes | 10 µM | inhibition | -5% |
| CON=C(N)c1ccc(-c2ccc(-c3ccc(C(N)=NOC)cc3)o2)cc1 | enzyme activity, substrate | – | – | Km | 400 nM |
| Cc1ccc(C(=O)N2CCOC[C@H]2Cc2cccc(-n3nccn3)c2)c(-n2nccn2)c1 | enzyme activity, inhibitor | human, liver microsomes | 100 µM | inhibition | 23% |
| CC(=O)N1CCN(c2ccc(OCC3COC(Cn4ccnc4)(c4ccc(Cl)cc4Cl)O3)cc2)CC1 (stereo not drawn) | enzyme activity, inhibitor | human, liver microsomes | 1 µM | inhibition | -6% |
| N=C(N)N1CC=C(c2coc(C(=O)Nc3ccc(C4=CCN(C(=N)N)CC4)c(F)c3)c2)CC1 | enzyme activity, inhibitor | liver microsomes | 10 µM | inhibition | 0% |
| COc1ccc(Oc2ccc(CNCc3cnc4nc(N)nc(N)c4n3)cc2)cc1 | enzyme activity, inhibitor, luciferase | – | 10 µM | inhibition | -5.44% |
| Cc1cccc(F)c1N1CCC(N2Cc3cn(CC(C)(F)F)nc3N(Cc3ccccc3C(F)(F)F)C2=O)CC1 | enzyme activity, inhibitor | human, liver microsomes | – | IC50 | > 10 µM |
| N[C@@H](COCc1ccccc1)C(=O)Nc1nc2ccc(OC(F)(F)F)cc2s1 | metabolic stability | human, liver microsomes | 1 µM, 0 h, pH 7.4 | compound remaining | 100% |
| Nc1nc(N)c2nc(CNc3ccc(C(=O)N4CCC(C(=O)O)CC4)cc3)cnc2n1 | enzyme activity, inhibitor, luciferase | – | 10 µM | inhibition | -33.3% |
| C=CC(=O)Nc1cc(Nc2nccc(Nc3cc(Cl)c(F)cc3C(C)(C)O)n2)c(OC)cc1N1CC[C@@H](N(C)C)C1 | enzyme activity, inhibitor | human, liver microsomes | 10 µM | inhibition | < 20% |
| CCc1cc(/C(C)=N/OCc2ccc(C3CCCCC3)c(C(F)(F)F)c2)ccc1CN1CC(C(=O)O)C1 | enzyme activity, inhibitor | human, liver microsomes | 200 µM, 20 min | inhibition | -193% |
| N=C(N)NCc1ccc(NC(=O)C23CCC(C(=O)Nc4ccc(C5=CCN(C(=N)N)CC5)cc4)(CC2)CC3)cc1 | enzyme activity, inhibitor | liver microsomes | 10 µM | inhibition | 0% |
| COc1ccc(Oc2ccc(CN(Cc3ccccc3)Cc3cnc4nc(N)nc(N)c4n3)cc2)cc1 | enzyme activity, inhibitor, luciferase | – | 10 µM | inhibition | -21.8% |
| CC1(CO)C(O[C@@H]2O[C@H](C(=O)O)[C@@H](O)[C@H](O)[C@H]2O)CC[C@@]2(C)C1CC[C@]1(C)C2CC=C2[C@H]3CC(C)(C)[C@H](O)[C@@H](O)[C@]3(CO)[C@H](O)C[C@]21C (stereo partly drawn) | enzyme activity, inhibitor, mass spectrometry | human, liver microsomes | – | IC50 | > 90 µg/mL |
| COc1ccc(CNC(=O)c2ccc(CNCc3cnc4nc(N)nc(N)c4n3)cc2)cc1OC | enzyme activity, inhibitor, luciferase | – | 10 µM | inhibition | -18.2% |
| O=C(N[C@H](Cc1c[nH]c2ccccc12)C(=O)Nc1ccncc1)c1ccc(-c2cc(F)ccc2F)cc1F | enzyme activity, inhibitor | human, liver microsomes | 1 µM | inhibition | 3% |
